Calls of active or inactive are those of the source.
Assays:
Mus musculus [1] = assay: Activation of iNKT cells in C57BL/6 mouse assessed as intracellular cytokine expression at 5 or 10 ug, ip by FACS analysis; format: functional, organism-based
Procedure, shortened: (§1)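 Lipid given intraperitoneally to NOD or C57Bl/6 mice in PBS with […] Tween-20 (200 μg/mL). iNKT cell frequency and intracellular cytokine expression read by flow cytometry (FACS).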

iNKT [2] = assay: Induction of cytokine expression in C57BL/6 mouse iNKT cells at 100 ng/mL after 24 hrs by intracellular staining for IFN-gamma; format: functional, cell-based
Procedure, shortened: (§2)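 Splenocytes from NOD or C57Bl/6 mice, CFSE-labeled and stimulated in vitro with the glycolipid. Cytokine induction measured by intracellular IFNγ staining at 24 and 48 h.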

iNKT [3] = assay: Induction of cytokine expression in C57BL/6 mouse iNKT cells at 100 ng/mL after 48 hrs by intracellular staining for IFN-gamma; format: functional, cell-based; procedure, shortened: as §2
iNKT [4] = assay: Induction of cytokine expression in C57BL/6 mouse iNKT cells at 200 ng/mL after 24 hrs by intracellular staining for IFN-gamma; format: functional, cell-based; procedure, shortened: as §2
iNKT [5] = assay: Induction of cytokine expression in C57BL/6 mouse iNKT cells at 200 ng/mL after 48 hrs by intracellular staining for IFN-gamma; format: functional, cell-based; procedure, shortened: as §2
iNKT [6] = assay: Induction of cell proliferation in C57BL/6 mouse iNKT cells at 100 ng/mL after 24 hrs by CFSE dilution; format: functional, cell-based
Procedure, shortened: (§3)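 Splenocytes isolated from NOD or C57Bl/6 mice, labeled with CFSE and stimulated with the glycolipid in vitro. Proliferation read as CFSE dilution at 24 and 48 h.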

iNKT [7] = assay: Induction of cell proliferation in C57BL/6 mouse iNKT cells at 100 ng/mL after 48 hrs by CFSE dilution; format: functional, cell-based; procedure, shortened: as §3
iNKT [8] = assay: Induction of cell proliferation in C57BL/6 mouse iNKT cells at 200 ng/mL after 24 hrs by CFSE dilution; format: functional, cell-based; procedure, shortened: as §3
iNKT [9] = assay: Induction of cell proliferation in C57BL/6 mouse iNKT cells at 200 ng/mL after 48 hrs by CFSE dilution; format: functional, cell-based; procedure, shortened: as §3
Mus musculus [10] = assay: Activation of iNKT cells in NOD mouse assessed as intracellular cytokine expression at 5 or 10 ug, ip by FACS analysis; format: functional, organism-based; procedure, shortened: as §1
Mus musculus [11] = assay: Activation of iNKT cells in C57BL/6 mouse assessed as cell frequency at 5 or 10 ug, ip by FACS analysis; format: functional, organism-based; procedure, shortened: as §1
Mus musculus [12] = assay: Activation of iNKT cells in NOD mouse assessed as cell frequency at 5 or 10 ug, ip by FACS analysis; format: functional, organism-based; procedure, shortened: as §1
iNKT [13] = assay: Induction of cytokine expression in NOD mouse iNKT cells at 100 ng/mL after 24 hrs by intracellular staining for IFN-gamma; format: functional, cell-based; procedure, shortened: as §2
iNKT [14] = assay: Induction of cytokine expression in NOD mouse iNKT cells at 100 ng/mL after 48 hrs by intracellular staining for IFN-gamma; format: functional, cell-based; procedure, shortened: as §2
iNKT [15] = assay: Induction of cytokine expression in NOD mouse iNKT cells at 200 ng/mL after 24 hrs by intracellular staining for IFN-gamma; format: functional, cell-based; procedure, shortened: as §2
iNKT [16] = assay: Induction of cytokine expression in NOD mouse iNKT cells at 200 ng/mL after 48 hrs by intracellular staining for IFN-gamma; format: functional, cell-based; procedure, shortened: as §2
iNKT [17] = assay: Induction of cell proliferation in NOD mouse iNKT cells at 100 ng/mL after 24 hrs by CFSE dilution; format: functional, cell-based; procedure, shortened: as §3
iNKT [18] = assay: Induction of cell proliferation in NOD mouse iNKT cells at 100 ng/mL after 48 hrs by CFSE dilution; format: functional, cell-based; procedure, shortened: as §3
iNKT [19] = assay: Induction of cell proliferation in NOD mouse iNKT cells at 200 ng/mL after 24 hrs by CFSE dilution; format: functional, cell-based; procedure, shortened: as §3
iNKT [20] = assay: Induction of cell proliferation in NOD mouse iNKT cells at 200 ng/mL after 48 hrs by CFSE dilution; format: functional, cell-based; procedure, shortened: as §3

Measured: Activity

CCCCCCCCCCCCCCCCCCCCCCCCCC(=O)N[C@@H](CS[C@H]1O[C@H](CO)[C@H](O)[C@H](O)[C@H]1O)[C@H](O)[C@H](O)CCCCCCCCCCCCCC
inactive: all assays above

Source: ChEMBL document CHEMBL1152188, “Alpha-S-GalCer: synthesis and evaluation for iNKT cell stimulation” (Bioorg Med Chem Lett, 2008)
